# Calls of active or inactive are those of the source. The calls are words filed in the database; no cut-off is given here.
# Columns and labels:
# Mus musculus [1] = test: Antiinflammatory activity against carrageenan-induced paw edema in Swiss mouse assessed as inhibition of paw edema at 100 mg/kg administered 30 mins prior to carrageenan challenge and measured after 4 hrs by […]-method (reference value: 14.46 +/- 1.568%); assay type: functional; details: time 4.5 hrs
# [2] = Acute toxicity in Swiss albino mouse assessed as drowsiness at 1000 mg/kg, ip administered as single dose measured after 4 hrs; assay type: organism-based; details: in vivo
# In short: (§1)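 Swiss albino mice of either sex (30-35 g), kept at 22-25 °C on a 12 h light/dark cycle with free food and water. Single i.p. dose; controls received normal saline 10 mL/kg. Animals were watched at random for allergic or abnormal behavioural signs during the first 4 h.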
# [3] = Acute toxicity in Swiss albino mouse assessed as tremor at 1000 mg/kg, ip administered as single dose measured after 4 hrs; assay type: organism-based; details: in vivo; in short: as §1
# Mus musculus [4] = test: Antiinflammatory activity in bradykinin-induced paw edema in Balb/c mouse assessed as inhibition of paw edema at 100 mg/kg, ip administered 1 hr prior to bradykinin challenge and measured after 3 hrs relative to control; assay type: functional; details: time 4 hrs
# In short: (§2)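 BALB/c mice of either sex (30–35 g), 8 per group, dosed i.p. with 10% DMSO, reference drug or compound (100 mg/kg). After 1 h, subplantar irritant: PGE2 0.01 µg/ml, bradykinin 20 µg/ml, histamine 0.1 ml of 1 mg/ml, or leukotriene 10 µg/ml.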
# [5] = Acute toxicity in Swiss albino mouse assessed as change in gait at 1000 mg/kg, ip administered as single dose measured after 4 hrs; assay type: organism-based; details: in vivo; in short: as §1
# [6] = Acute toxicity in Swiss albino mouse assessed as changes in central nervous system at 1000 mg/kg, ip administered as single dose measured after 4 hrs; assay type: organism-based; details: in vivo; in short: as §1
# Mus musculus [7] = test: Antiinflammatory activity against carrageenan-induced paw edema in Swiss mouse assessed as inhibition of paw edema at 50 mg/kg administered 30 mins prior to carrageenan challenge and measured after 2 hrs by […]-method (reference value: 7.39 +/- 2.475%); assay type: functional; details: time 2.5 hrs
# Mus musculus [8] = test: Antiinflammatory activity against carrageenan-induced paw edema in Swiss mouse assessed as inhibition of paw edema at 100 mg/kg administered 30 mins prior to carrageenan challenge and measured after 5 hrs by […]-method (reference value: 7.31 +/- 3.204%); assay type: functional; details: time 5.5 hrs
# [9] = Acute toxicity in Swiss albino mouse assessed as clinical changes in fur at 1000 mg/kg, ip administered as single dose measured after 4 hrs; assay type: organism-based; details: in vivo; in short: as §1
# Mus musculus [10] = test: Antiinflammatory activity against carrageenan-induced paw edema in Swiss mouse assessed as inhibition of paw edema at 25 mg/kg administered 30 mins prior to carrageenan challenge and measured after 4 hrs by […]-method (reference value: 14.46 +/- 1.568%); assay type: functional; details: time 4.5 hrs
# [11] = Acute toxicity in Swiss albino mouse assessed as clinical changes in salivation at 1000 mg/kg, ip administered as single dose measured after 4 hrs; assay type: organism-based; details: in vivo; in short: as §1
# [12] = Inhibition of trypsin (unknown origin) using casein as substrate preincubated for 5 mins followed by substrate addition and measured after 20 mins; set-up: species or system Homo sapiens
# In short: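 Trypsin 0.06 mg/ml in 20 mM Tris-HCl pH 7.4 with compound at 31.25–1000 µg/ml, 5 min at 37 °C. 0.8% (w/v) casein added, 20 min further, stopped with 70% perchloric acid. After centrifugation, supernatant absorbance read at 217 nm against buffer blank. % inhibition against control; IC50 from plot; three runs.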
# [13] = target: T1, Polyunsaturated fatty acid 5-lipoxygenase (Homo sapiens, UniProt P09917); test: Inhibition of recombinant human 5LOX expressed in baculovirus infected Sf insect cells using linoleic acid as substrate preincubated for 5 mins followed by substrate addition
# T1 sequence (P09917 whole entry): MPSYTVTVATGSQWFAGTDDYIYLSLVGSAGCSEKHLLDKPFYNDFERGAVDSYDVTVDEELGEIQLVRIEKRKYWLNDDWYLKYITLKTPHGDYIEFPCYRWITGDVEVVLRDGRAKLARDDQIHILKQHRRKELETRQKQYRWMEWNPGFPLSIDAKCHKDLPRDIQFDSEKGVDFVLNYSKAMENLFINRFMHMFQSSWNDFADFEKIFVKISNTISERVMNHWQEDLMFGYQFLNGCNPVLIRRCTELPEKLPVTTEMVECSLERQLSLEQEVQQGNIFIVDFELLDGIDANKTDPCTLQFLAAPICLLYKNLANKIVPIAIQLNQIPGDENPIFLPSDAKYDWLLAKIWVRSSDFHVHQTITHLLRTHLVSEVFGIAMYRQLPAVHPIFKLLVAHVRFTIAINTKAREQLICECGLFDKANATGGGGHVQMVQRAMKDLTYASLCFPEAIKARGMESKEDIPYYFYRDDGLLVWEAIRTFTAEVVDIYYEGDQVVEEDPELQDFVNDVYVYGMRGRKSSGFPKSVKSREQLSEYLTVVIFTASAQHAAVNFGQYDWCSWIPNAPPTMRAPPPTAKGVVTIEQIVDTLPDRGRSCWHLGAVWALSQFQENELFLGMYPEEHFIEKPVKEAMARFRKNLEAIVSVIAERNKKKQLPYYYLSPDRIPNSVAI
# Mus musculus [14] = test: Antiinflammatory activity in leukotriene-induced paw edema in Balb/c mouse assessed as inhibition of paw edema at 100 mg/kg, ip administered 1 hr prior to leukotriene challenge and measured after 3 hrs relative to control; assay type: functional; details: time 4 hrs; in short: as §2
# [15] = Acute toxicity in Swiss albino mouse assessed as ptosis at 1000 mg/kg, ip administered as single dose measured after 4 hrs; assay type: organism-based; details: in vivo; in short: as §1
# [16] = Acute toxicity in Swiss albino mouse assessed as clinical changes in piloerection at 1000 mg/kg, ip administered as single dose measured after 4 hrs; assay type: organism-based; details: in vivo; in short: as §1
# Mus musculus [17] = test: Antiinflammatory activity against carrageenan-induced paw edema in Swiss mouse assessed as inhibition of paw edema at 50 mg/kg administered 30 mins prior to carrageenan challenge and measured after 4 hrs by […]-method (reference value: 14.46 +/- 1.568%); assay type: functional; details: time 4.5 hrs
# [18] = Acute toxicity in Swiss albino mouse assessed as clinical changes in perspiration at 1000 mg/kg, ip administered as single dose measured after 4 hrs; assay type: organism-based; details: in vivo; in short: as §1
# [19] = Acute toxicity in Swiss albino mouse assessed as clinical changes in skin at 1000 mg/kg, ip administered as single dose measured after 4 hrs; assay type: organism-based; details: in vivo; in short: as §1
# [20] = Acute toxicity in Swiss albino mouse assessed as changes in circulatory signs at 1000 mg/kg, ip administered as single dose measured after 4 hrs; assay type: organism-based; details: in vivo; in short: as §1
# Mus musculus [21] = test: Antiinflammatory activity in PGE2-induced paw edema in Balb/c mouse assessed as inhibition of paw edema at 100 mg/kg, ip administered 1 hr prior to PGE2 challenge and measured after 4 hrs relative to control; assay type: functional; details: time 5 hrs; in short: as §2
# Mus musculus [22] = test: Antiinflammatory activity in PGE2-induced paw edema in Balb/c mouse assessed as inhibition of paw edema at 100 mg/kg, ip administered 1 hr prior to PGE2 challenge and measured after 5 hrs; assay type: functional, organism-based; details: time 6.0 hrs; in short: as §2
# Mus musculus [23] = test: Antiinflammatory activity in leukotriene-induced paw edema in Balb/c mouse assessed as inhibition of paw edema at 100 mg/kg, ip administered 1 hr prior to leukotriene challenge and measured after 2 hrs relative to control; assay type: functional; details: time 3 hrs; in short: as §2
SMILES,inhibition in vivo at 100 mg/kg (Mus musculus [1]),Activity [2],Activity [3],inhibition in vivo at 100 mg/kg (Mus musculus [4]),Activity [5],Activity [6],inhibition in vivo at 50 mg/kg (Mus musculus [7]),inhibition in vivo at 100 mg/kg (Mus musculus [8]),Activity [9],inhibition in vivo at 25 mg/kg (Mus musculus [10]),Activity [11],IC50 [12],IC50 [13],Activity [15],Activity [16],inhibition in vivo at 50 mg/kg (Mus musculus [17]),Activity [18],Activity [19],Activity [20],also measured
Cc1ccc(C(=O)CC2CC(=O)N(c3ccc(S(N)(=O)=O)cc3)C2=O)cc1 (configuration not stated),66.1%,Non-Toxic,Non-Toxic,27.1%,Non-Toxic,Non-Toxic,57.3%,68.2%,Non-Toxic,54.2%,Non-Toxic,15.3 µM,0.86 µM,Non-Toxic,Non-Toxic,57.3%,Non-Toxic,Non-Toxic,Non-Toxic,inhibition in vivo at 100 mg/kg (Mus musculus [14]): 74.4%
O=C1CCCCC1C1CC(=O)N(Cc2ccccc2)C1=O (configuration not stated),49.7%,Non-Toxic,Non-Toxic,12.4%,Non-Toxic,Non-Toxic,37.4%,55.1%,Non-Toxic,27.8%,Non-Toxic,17.5 µM,36 µM,Non-Toxic,Non-Toxic,44.5%,Non-Toxic,Non-Toxic,Non-Toxic,inhibition in vivo at 100 mg/kg (Mus musculus [21]): 64.6%; inhibition (Mus musculus [22]): Active; inhibition in vivo at 100 mg/kg (Mus musculus [23]): 60.1%
